Data taken from ChEMBL document CHEMBL5150051, “Identification and Characterization of a Novel Indoleamine 2,3-Dioxygenase 1 Protein Degrader for Glioblastoma” (J Med Chem, 2022).
Calls of active or inactive are those of the source. The rule behind the calls is not given here.

Columns and labels:
[1] = biological target: T1, Protein cereblon/Indoleamine 2,3-dioxygenase 1 (Homo sapiens, UniProt P14902+Q96SW2); assay: Binding affinity to CRBN /IDO1 (unknown origin) assessed as ternary complex stability by measuring half-life by bio-layer interferometry assay; assay type: protein assay
Outline: (§1)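 For the ternary complex, compound was preincubated with a 25-fold molar excess of CRBN, and binding of this binary complex to IDO1 was followed in real time.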
Target sequence in this assay (P14902 whole entry, looked up): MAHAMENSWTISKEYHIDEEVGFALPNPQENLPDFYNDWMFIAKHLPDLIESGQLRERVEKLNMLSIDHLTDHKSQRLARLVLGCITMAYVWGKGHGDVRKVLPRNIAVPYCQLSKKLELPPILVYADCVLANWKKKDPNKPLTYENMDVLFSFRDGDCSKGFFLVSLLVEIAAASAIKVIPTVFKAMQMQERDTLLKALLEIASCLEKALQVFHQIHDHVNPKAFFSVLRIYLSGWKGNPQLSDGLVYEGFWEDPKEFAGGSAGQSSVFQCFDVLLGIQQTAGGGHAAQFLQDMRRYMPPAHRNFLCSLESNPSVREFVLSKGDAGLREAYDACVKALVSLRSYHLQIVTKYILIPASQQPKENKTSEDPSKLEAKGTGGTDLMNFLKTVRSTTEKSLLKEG
Target sequence in this assay (Q96SW2 whole entry, looked up): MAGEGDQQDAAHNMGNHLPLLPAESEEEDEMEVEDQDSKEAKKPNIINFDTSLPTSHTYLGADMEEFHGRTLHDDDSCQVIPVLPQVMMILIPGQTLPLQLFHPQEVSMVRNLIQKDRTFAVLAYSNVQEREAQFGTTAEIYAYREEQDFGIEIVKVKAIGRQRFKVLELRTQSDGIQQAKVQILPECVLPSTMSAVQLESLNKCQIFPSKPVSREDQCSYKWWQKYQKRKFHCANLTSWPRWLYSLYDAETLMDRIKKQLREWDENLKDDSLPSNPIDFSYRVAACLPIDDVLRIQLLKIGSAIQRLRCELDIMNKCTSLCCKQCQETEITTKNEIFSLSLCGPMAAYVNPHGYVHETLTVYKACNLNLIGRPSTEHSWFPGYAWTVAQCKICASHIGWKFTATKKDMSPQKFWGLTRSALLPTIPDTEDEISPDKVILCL

[2] = biological target: T1, Protein cereblon/Indoleamine 2,3-dioxygenase 1; assay: Protac activity at IDO1/CRBN in IFNgamma-stimulated human U87 cells assessed as IDO1 degradation at 10 uM measured after 24 hrs by Western blotting analysis relative to control; assay type: cell-based
Outline: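 U87 GBM cells primed with human IFNγ 50 ng/mL for 24 h, then exposed to PROTAC at 10 μM for 24 h. Lysates run on western blot; IDO1 bands quantified by densitometry and expressed as percent of normalized IDO1 protein level.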
Target sequence in this assay (P14902 whole entry, looked up): as the sequence (P14902 whole entry, looked up) above
Target sequence in this assay (Q96SW2 whole entry, looked up): as the sequence (Q96SW2 whole entry, looked up) above

[3] = biological target: T1, Protein cereblon/Indoleamine 2,3-dioxygenase 1; assay: Protac activity at IDO1/CRBN in IFNgamma-stimulated human U87 cells assessed as IDO1 degradation measured after 24 hrs by Western blotting analysis; assay type: cell-based
Outline: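 U87 cells given human IFNγ 50 ng/mL for 24 h to induce IDO1, then PROTAC over a dose range starting at 0.01 μM and rising to 30 μM for 24 h. Western blot read-out. IDO1 band densitometry normalized to untreated samples and fitted to give DC50, the concentration giving 50% IDO1 degradation. n = 3 independent experiments, mean ± SEM.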
Target sequence in this assay (P14902 whole entry): as the sequence (P14902 whole entry, looked up) above
Target sequence in this assay (Q96SW2 whole entry): as the sequence (Q96SW2 whole entry, looked up) above

[4] = biological target: T1, Protein cereblon/Indoleamine 2,3-dioxygenase 1; assay: Protac activity at IDO1/CRBN in IFNgamma-stimulated human SK-OV-3 cells assessed as IDO1 degradation by measuring decrease in intracellular protein level measured after 24 hrs by Western blotting analysis; assay type: cell-based; conditions: dose 1-10 µM, DDE = dose-dependent effect
Target sequence in this assay (P14902 whole entry, looked up): as the sequence (P14902 whole entry, looked up) above
Target sequence in this assay (Q96SW2 whole entry, looked up): as the sequence (Q96SW2 whole entry, looked up) above

[5] = biological target: Ido1/Crbn (Mus musculus) (UniProt P28776+Q8C7D2); assay: Protac activity at IDO1/CRBN in IFNgamma-stimulated mouse GL261 cells assessed as IDO1 degradation by measuring decrease in intracellular protein level measured after 24 hrs by Western blotting analysis; assay type: cell-based; conditions: dose 1-10 µM, DDE = dose-dependent effect
Ido1/Crbn (Mus musculus), sequence (P28776 whole entry, looked up): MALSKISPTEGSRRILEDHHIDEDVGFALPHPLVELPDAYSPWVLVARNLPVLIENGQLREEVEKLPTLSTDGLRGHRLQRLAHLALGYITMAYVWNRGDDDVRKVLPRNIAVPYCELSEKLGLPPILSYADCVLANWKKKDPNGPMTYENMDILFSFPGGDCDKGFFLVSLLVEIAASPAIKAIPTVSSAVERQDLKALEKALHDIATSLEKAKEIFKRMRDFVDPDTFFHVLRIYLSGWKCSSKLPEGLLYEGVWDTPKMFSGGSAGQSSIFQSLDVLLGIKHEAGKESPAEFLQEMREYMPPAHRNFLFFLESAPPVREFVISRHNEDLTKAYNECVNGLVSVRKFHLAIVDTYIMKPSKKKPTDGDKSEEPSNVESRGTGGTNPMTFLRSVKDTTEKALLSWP
Ido1/Crbn (Mus musculus), sequence (Q8C7D2 whole entry, looked up): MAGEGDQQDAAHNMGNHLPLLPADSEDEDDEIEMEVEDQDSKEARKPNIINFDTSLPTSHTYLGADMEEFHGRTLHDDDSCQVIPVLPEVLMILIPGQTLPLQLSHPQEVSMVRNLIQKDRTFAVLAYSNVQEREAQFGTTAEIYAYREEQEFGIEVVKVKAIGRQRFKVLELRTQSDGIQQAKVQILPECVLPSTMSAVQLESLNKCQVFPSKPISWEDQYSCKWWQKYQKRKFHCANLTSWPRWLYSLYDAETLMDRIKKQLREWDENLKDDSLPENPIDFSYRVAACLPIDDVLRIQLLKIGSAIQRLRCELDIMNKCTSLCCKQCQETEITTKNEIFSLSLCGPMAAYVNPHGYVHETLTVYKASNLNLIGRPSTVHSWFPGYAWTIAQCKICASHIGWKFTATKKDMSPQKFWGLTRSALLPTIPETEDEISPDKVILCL

[6] = biological target: T1, Protein cereblon/Indoleamine 2,3-dioxygenase 1; assay: Protac activity at IDO1/CRBN in IFNgamma-stimulated human GBM6 cells assessed as IDO1 degradation measured after 24 hrs by Western blotting analysis; assay type: cell-based; conditions: dose 0.1-10 µM, DDE = dose-dependent effect
Target sequence in this assay (P14902 whole entry, looked up): as the sequence (P14902 whole entry, looked up) above
Target sequence in this assay (Q96SW2 whole entry, looked up): as the sequence (Q96SW2 whole entry, looked up) above

[7] = biological target: T1, Protein cereblon/Indoleamine 2,3-dioxygenase 1; assay: Protac activity at IDO1/CRBN in IFNgamma-stimulated human DIPG007 cells assessed as IDO1 degradation measured after 24 hrs by Western blotting analysis; assay type: cell-based; conditions: HSJD-DIPG-007, dose 0.1-10 µM, DDE = dose-dependent effect
Target sequence in this assay (P14902 whole entry, looked up): as the sequence (P14902 whole entry, looked up) above
Target sequence in this assay (Q96SW2 whole entry, looked up): as the sequence (Q96SW2 whole entry, looked up) above

[8] = biological target: T1, Protein cereblon/Indoleamine 2,3-dioxygenase 1; assay: Protac activity at IDO1/CRBN in IFNgamma-stimulated human PBMC cells isolated form non-GBM patient assessed as IDO1 degradation by measuring decrease in intracellular protein level measured after 24 hrs by Western blotting analysis; assay type: cell-based; conditions: DDE = dose-dependent effect
Target sequence in this assay (P14902 whole entry, looked up): as the sequence (P14902 whole entry, looked up) above
Target sequence in this assay (Q96SW2 whole entry, looked up): as the sequence (Q96SW2 whole entry, looked up) above

[9] = biological target: T1, Protein cereblon/Indoleamine 2,3-dioxygenase 1; assay: Protac activity at CRBN/IDO1-FLAG expressed in human U87 cells assessed as IDO1 degradation measured at 1 to 10 uM after 24 hrs by Western blotting analysis; assay type: cell-based; conditions: dose 1-10 µM
[10] = biological target: T1, Protein cereblon/Indoleamine 2,3-dioxygenase 1; assay: Protac activity at CRBN/IDO1-HA expressed in human U87 cells assessed as IDO1 degradation measured at 1 to 10 uM after 24 hrs by Western blotting analysis; assay type: cell-based; conditions: dose 1-10 µM
[11] = biological target: T1, Protein cereblon/Indoleamine 2,3-dioxygenase 1; assay: Protac activity at CRBN/IDO1-HA expressed in human U87 cells assessed as IDO1 degradation in intracellular nuclear compartment measured at 1 to 10 uM after 24 hrs by Western blotting analysis; assay type: subcellular; conditions: Nucleus, dose 1-10 µM
[12] = biological target: T1, Protein cereblon/Indoleamine 2,3-dioxygenase 1; assay: Protac activity at IDO1/CRBN in IFNgamma-stimulated human GBM43 cells assessed as IDO1 degradation by measuring decrease in protein level measured at 10 uM for 16 to 96 hrs by Western blotting analysis; assay type: cell-based; conditions: GBM43 cell, time 16-96 hrs
[13] = biological target: T1, Protein cereblon/Indoleamine 2,3-dioxygenase 1; assay: Binding affinity to CRBN/IDO1 (unknown origin) assessed as ternary complex affinity by bio-layer interferometry assay; assay type: protein assay; outline: as §1
[14] = biological target: T1, Protein cereblon/Indoleamine 2,3-dioxygenase 1; assay: Protac activity at CRBN/IDO1 in IFNgamma-stimulated human U87 cells assessed as decrease in kynurenine level measured after 24 hrs by Ehrlich's test; assay type: cell-based; conditions: DDE = dose-dependent effect
Outline: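 U87 or GBM43 cells given compound together with 50 ng/mL IFNγ for 24 h. Supernatant kynurenine was measured with Ehrlich's reagent. Cells cultured without IFNγ served as control.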

[15] = biological target: T1, Protein cereblon/Indoleamine 2,3-dioxygenase 1; assay: Protac activity at CRBN/IDO1 in IFNgamma-stimulated human OVCAR-5 cells assessed as decrease in kynurenine level at 10 uM measured after 24 hrs by Ehrlich's test; assay type: cell-based
[16] = biological target: T1, Protein cereblon/Indoleamine 2,3-dioxygenase 1; assay: Protac activity at CRBN/IDO1 non-enzyme mediated p65 phosphorylation in enzyme-null cDNA transfected in IFNgamma-stimulated human U87 cells measured at 0.1 to 10 uM after 24 hrs by Western blotting analysis; assay type: cell-based; conditions: dose 0.1-10 µM
[17] = biological target: T1, Protein cereblon/Indoleamine 2,3-dioxygenase 1; assay: Protac activity at IDO1/CRBN in human U87 cells assessed as decrease in phosphorylated p65 in nucleus at 1 to 10 uM measured after 24 hrs by Western blot analysis; assay type: cell-based; conditions: dose 1-10 µM
Outline: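 Cytoplasmic and nuclear fractions prepared from U87 cells after 24 h treatment with DMSO or compound. Fractions blotted for IDO1, phospho-p65 and total p65, with HDAC2 as nuclear marker and tubulin as cytoplasmic marker.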

[18] = Drug uptake in C57BL/6 mouse intestine at 50 mg/kg, ip treated 5 days/week for 3 weeks by LC/MS/MS analysis; assay type: ADME, organism-based; conditions: in vivo, 504 h
[19] = Drug uptake in C57BL/6 mouse pancreas at 50 mg/kg, ip treated 5 days/week for 3 weeks by LC/MS/MS analysis; assay type: ADME, organism-based; conditions: in vivo, 504 h
[20] = Drug uptake in C57BL/6 mouse intestine at 100 mg/kg, ip treated 5 days/week for 3 weeks by LC/MS/MS analysis; assay type: ADME, organism-based; conditions: in vivo, 504 h
[21] = Drug uptake in C57BL/6 mouse liver at 100 mg/kg, ip treated 5 days/week for 3 weeks by LC/MS/MS analysis; assay type: ADME, organism-based; conditions: in vivo, 504 h
[22] = Drug uptake in C57BL/6 mouse pancreas at 100 mg/kg, ip treated 5 days/week for 3 weeks by LC/MS/MS analysis; assay type: ADME, organism-based; conditions: in vivo, 504 h
[23] = Drug uptake in C57BL/6 mouse brain at 10 to 100 mg/kg, ip treated 5 days/week for 3 weeks by LC/MS/MS analysis; assay type: ADME, organism-based; conditions: in vivo, 504 h, dose 10-100 mg/kg
Outline: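 Male C57BL/6 mice dosed ip at 10, 25, 50 or 100 mg/kg, 5 days/week for 3 weeks, alongside vehicle. After 3 weeks, serum and brain homogenate were analysed by mass spectrometry for drug level; mean ± SEM, n = 3 mice/dose.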

[24] = Half life in C57BL/6 mouse plasma at 25 mg/kg, ip; assay type: ADME, organism-based
[25] = Half life in C57BL/6 mouse brain at 25 mg/kg, ip; assay type: ADME, organism-based
[26] = Cmax in C57BL/6 mouse plasma at 25 mg/kg, ip; assay type: ADME, organism-based; design: dose 25 mg/kg, route ip
[27] = Drug uptake in C57BL/6 mouse brain at 25 mg/kg, ip measured after 6 hrs by equilibrium dialysis; assay type: ADME, organism-based; conditions: in vivo
Outline: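 C57BL/6 mice received a single 25 mg/kg ip dose. Serum and brain were sampled at 0 to 24 h and the drug was quantified by mass spectrometry (n = 3 mice/dose). Binding to mouse brain homogenate was measured by 6 h equilibrium dialysis.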

Molecule `C[C@@H](C(=O)Nc1ccc(OC2CCN(C(=O)CCOCCOCCNc3cccc4c3C(=O)N(C3CCC(=O)NC3=O)C4=O)CC2)cc1)[C@H]1CC[C@@H](c2ccnc3ccc(F)cc32)CC1` (some centres not stated) has a T1/2 [1] of 7.7 min, an Activity [2] of 94% and an EC50 [3] of 329 nM. For the same molecule, the Activity [4] was “Dde”, the Activity [5] was “Dde” and the Activity [6] was “Dde”. For the same molecule, the Activity [7] was “Dde”, the Activity [8] was “Dde” and the Activity [9] was “Active”. The Activity [10] was “Active”, the Activity [11] was “Active” and the Activity [12] was “Active”. For the same molecule, the K [13] was 117 nM, the inhibition [14] was “Dde” and the inhibition [15] was “Active”. For the same molecule, the inhibition [16] was “Active”, the Activity [17] was “Active” and the Drug uptake [18] was “Active”. For the same molecule, the Drug uptake [19] was “Active”, the Drug uptake [20] was “Active” and the Drug uptake [21] was “Active”. The Drug uptake [22] was “Active”, the Drug uptake [23] was “Active” and the half-life [24] was 2.5 h. The half-life [25] was 8.3 h, the Cmax [26] was 365 µM and the Drug uptake [27] was 99.8%.
